High-throughput results as filed in PubChem BioAssay.
Rows were chosen to be rich in hits. Some 2% of all compounds tested hit in one or more screens of this group.
FLuc act counter: FLuc activators, initial screening, artefact control for FLuc-dependent activation tests, biochemical, ATPlite luminescence | Luciferin 4-monooxygenase (Photinus pyralis), P08659 | activation factor at 10 µM | AID 1027, 2008 | 200,000 tested, under 10 active | ATPlite luciferase biochemical, 10 min; 0 = ATP-free wells, 1 = DMSO control;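 active = luciferase activation factor, scaled between plate controls, of at least 2 with compound at 10 µM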
Target sequence (P08659 whole entry, looked up): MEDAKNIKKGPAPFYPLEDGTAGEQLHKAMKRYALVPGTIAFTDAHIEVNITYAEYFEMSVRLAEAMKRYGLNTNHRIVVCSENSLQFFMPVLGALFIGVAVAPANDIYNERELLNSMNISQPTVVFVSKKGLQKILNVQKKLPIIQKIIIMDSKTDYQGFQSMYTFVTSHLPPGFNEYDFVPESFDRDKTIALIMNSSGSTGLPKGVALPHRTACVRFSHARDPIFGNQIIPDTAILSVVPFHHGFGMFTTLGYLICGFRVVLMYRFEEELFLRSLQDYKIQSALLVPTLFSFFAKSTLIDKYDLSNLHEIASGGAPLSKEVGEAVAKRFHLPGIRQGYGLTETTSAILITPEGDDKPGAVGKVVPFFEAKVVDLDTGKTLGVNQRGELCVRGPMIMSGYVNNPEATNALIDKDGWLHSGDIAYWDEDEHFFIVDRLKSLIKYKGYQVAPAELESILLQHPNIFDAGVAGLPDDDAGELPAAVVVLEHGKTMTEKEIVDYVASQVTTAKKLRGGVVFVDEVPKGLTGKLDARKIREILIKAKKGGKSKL
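Material: luciferase plus luciferin reagent, cell-free. Medium: PBS buffer for ATP. Also added: ATP substrate, dispensed from a 10.24 µM working solution in PBS. Doses: test compounds dosed from 2 mM stocks in 100% DMSO. Incubation: 10 min post-reagent at room temperature. Technique: light output (luminescence). Read-out basis: luminescence gain marking luciferase activators.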
PPC-1+TRAIL kill: compounds killing PPC-1 cancer cells with TRAIL present, primary screen, TRAIL potentiator project, ATPLite luminescence, uHTS | PPC-1 cells + TRAIL, ATPLite viability luminescence | cell killing (% activity), % at 4 µM or 5 µM | 0.41% of 220,000 active | AID 1443, 2008;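 active = cell killing above 50% in the first pass at 4 µM, then a duplicate retest at 5 µM averaging 50% or more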;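 note: plate controls were cells with TRAIL plus DMSO for no effect and medium-only wells lacking cells for full effect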
FLuc inhib CS: firefly luciferase enzyme inhibitors, primary screen, artefact control for luciferase-based inhibitor screens, biochemical, luminescence, ATPLite; 10 min; inhibition, % at 10 µM; 1.5% of 200,000 active;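 active = inhibition above about 50% when tested at 10 µM, limit read from the data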
C8 TRAIL sens: viability loss with TRAIL in NB7+C8 cells, primary screen, TRAIL sensitizer project, cell-based, ATPlite luminescence; 1% of 360,000 active; inhibition (viability loss, TRAIL sensitization), % at 10 µM; AID 624354, 2012;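 active = compounds causing at least 50% loss of cell viability in the single-dose screen, relative to plate controls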
HSP90 inh: HSP90 inhibitors, primary screen, cell lysate, luminescence | Rabbit reticulocyte lysate, luciferase refolding luminescence, 3 h | inhibition, % at 5.6 µM | 0.91% of 290,000 active | AID 1789, 2009;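 active = inhibition above the screen-wide mean plus 3 SD, computed separately per campaign, cut at about 16% in these data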;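 note: 0% = DMSO wells and 100% = 60 µM geldanamycin wells; inhibitors lower the luminescence because luciferase stays unfolded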
PPC-1 tox: cytotoxicity in PPC-1 cells, confirmation, cytotoxicity control for TRAIL apoptosis potentiator project, cell-based, ATP content luminescence | shares compounds with PPC-1+TRAIL kill | PPC-1 viability, ATPlite luminescence, overnight | cytotoxicity, % at 5 µM | 50% of 1,200 active;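 active = reconfirmed compounds whose average cytotoxicity reaches 50% or more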;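 note: 0% = DMSO-treated cells and 100% = wells holding medium but no cells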
Numbers without * were called inactive; . = not tested or not shown.

SMILES	FLuc act counter	PPC-1+TRAIL kill	FLuc inhib CS	C8 TRAIL sens	HSP90 inh	PPC-1 tox
C[C@H](CO)N1C[C@H](C)[C@@H](CN(C)C(=O)NC2CCCCC2)Oc2c(NS(=O)(=O)c3cn(C)cn3)cccc2C1=O	.	.	.	6.2	.	.
Cc1ccc2oc(C(=O)Nc3nonc3C)c(C)c2c1	.	.	.	7.6	7.2	.
COc1ccc(/C=C/c2cc(C(=O)O)c3ccccc3n2)cc1	.	95.5*	.	94.5*	1.7	95.5*
COc1ccc(-n2c(C)cc(SC)c(C(C)=O)c2=S)cc1	1	13.7	3.5	-4.7	2.8	-6.9
CCOc1ccc(-c2cc(C(=O)O)c3ccccc3n2)cc1	0.1	77.5*	94.7*	83.1*	7.6	77.2*
COC(=O)c1cccc(NC(=S)NC(C)C)c1	1	0.4	-4.5	-1.2	1.4	.
C=CCNC(=S)N/N=C(\C)c1ccccn1	1	33.0	-1.1	-7.4	8.4	41.2
CSc1cc(C)n(-c2ccccc2)c(=S)c1C(C)=O	1.1	-5.0	-6.1	19.6	1.6	-6.0
Cc1ccc(-c2nc3cc(N)ccc3o2)c(C)c1	0.2	44.5	78.3*	58.0*	4.4	47.8
O=C1NC(c2cccc(Br)c2)=N/C1=C\c1ccco1	0.9	9.3	9.9	-4.2	-7.6	.
CC(=O)Nc1ccc(-c2ccnc3c2CC(C(=O)NCc2ccccc2)O3)cc1 (stereo unspecified)	.	.	.	9.8	.	.
O=C(N/N=C/c1ccc2ncccc2c1)c1ccco1	0.1	67.7*	92.0*	80.4*	31.1*	70.4*
COc1ccc(/C=C/C(=O)Nc2ccccc2C(=O)O)cc1	0.1	82.7*	95.0*	85.8*	45.9*	82.6*
CCCCC(=O)Nc1ccc(C(=O)N(CC)c2ccccc2C)cc1	1.1	8.3	-7.0	1.5	0.7	.
CS(=O)(=O)N1CCN(c2ccccc2NC(=O)c2ccc([N+](=O)[O-])o2)CC1	1.1	25.9	-5.4	-1.5	3.5	.
CCOC(=O)[C@]12CCC=C1N(Cc1cccc3ccccc13)C(=O)[C@H](CC(=O)N1CCCC1)C2	.	.	.	0.7	.	.
O=C(O)c1cc(Cl)ccc1NC(=O)C1CCCO1 (stereo unspecified)	1	13.9	-0.5	5.7	-2.5	-10.0
Cc1ccc(C(=O)N(C)c2ccc(OCC(=O)N3c4ccc(C)cc4C4CN(C)CCC43)cc2)cc1 (stereo unspecified)	0.1	51.7*	87.9*	51.8*	2.6	46.2
COc1cc(/C=N/Nc2nn3cnnc3c3ccccc23)ccc1O	0.1	78.7*	93.9*	77.6*	3.2	76.6*
COc1ccc(-c2n(Cc3ccccc3)c3ccccc3[n+]2Cc2ccccc2)cc1	1	8.0	-1.1	24.6	-3.7	4.6
COc1ccc(/C=C/C(=O)OCC(=O)NCCC2=CCCCC2)cc1S(=O)(=O)N1CCOCC1	1	-28.2	-4.2	-19.5	-0.7	.
Cc1ccccc1NC(=O)Cc1cn(C)c2ccccc12	1	4.0	-0.5	5.7	0.5	-8.6
C(=N\Nc1nc2ccccc2[nH]1)/c1cccc2cccnc12	.	53.2*	.	18.9	4.3	51.8*
O=C(CSc1ccccc1)Nc1nccs1	1	13.5	-4.5	2.2	-4.5	.
COC(=O)c1ccccc1NC(=O)COC(=O)c1ccccc1N=Nc1ccc(N(C)C)cc1	0.8	3.4	17.1	43.0	-6.5	.
SMILES	FLuc act counter	PPC-1+TRAIL kill	FLuc inhib CS	C8 TRAIL sens	HSP90 inh	PPC-1 tox
CC(=O)NCCNc1nc2cc(-c3cnn(CCC(C)C)c3)sc2c(=O)n1C	.	.	.	9.9	.	.
Cc1ccc(-n2c(C)cc(C(=O)CSc3nnnn3C)c2C)cc1	0.8	-6.8	19.9	15.6	7.8	.
CCCC1(CCC)NC(=O)N(CC(=O)Nc2ccc(Cl)c(S(=O)(=O)N3CCOCC3)c2)C1=O	.	.	.	-12.5	.	.
COc1cccc(CSc2nc3ccncc3[nH]2)c1	.	83.2*	.	85.9*	10.9	80.7*
O=C(CNC(=O)c1ccc(F)cc1)c1ccc(Cl)cc1	.	.	.	-0.7	-3.6	.
Cn1cnnc1SCCn1c(N2CCCCC2)nc2c1c(=O)[nH]c(=O)n2C	1	5.4	-2.8	-16.0	4.5	4.2
COc1ccc(/C=C/C2=NN(C)C(=O)CC2)cc1	0.2	52.9*	81.0*	53.5*	-3.4	48.4
Cc1cccc(-c2cc3nc4c(c(N5CCC6(CC5)OCCO6)n3n2)CCCC4)c1	.	.	.	33.0	0.7	.
CC(Sc1nnc(-c2ccco2)n1C)C(=O)N1C(C)CCCC1C (stereo unspecified)	.	.	.	-15.4	-0.8	.
